The source made the active and inactive calls. The calls are words filed in the database; no cut-off is given here.
Legend:
[1] = target: T1, Angiotensin type II receptor (Sus scrofa, UniProt Q2XUH7); assay: Displacement of [125I]angiotensin 2 from AT2 receptor in pig uterus membrane after 1.5 hrs by gamma counting; type: cell membranes
T1 sequence (Q2XUH7 whole entry): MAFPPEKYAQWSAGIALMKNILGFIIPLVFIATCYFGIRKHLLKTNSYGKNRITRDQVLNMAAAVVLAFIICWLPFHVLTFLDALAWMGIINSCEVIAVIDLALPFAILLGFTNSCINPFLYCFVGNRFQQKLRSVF

[2] = Displacement of [125I]angiotensin 2 from AT1 receptor in rat liver membrane after 2 hrs by gamma counting; type: cell membranes
In short: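 Rat liver membranes (5 mg original tissue) were incubated with 0.03 nM [125I]Ang II and varied test-compound concentrations. Incubation was 2 h at 25 °C. Bound and free label were separated by filtration on PEI-soaked GF/B filters and bound label was gamma counted. Nonspecific binding was taken with 1 µM Ang II.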

CYP3A4 [3] = target: T2, CYP3A4 (Homo sapiens, UniProt P08684); assay: Inhibition of human recombinant CYP3A4 at 10 uM by spectrofluorimetry; type: ADME
In short: (§1)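 Compounds were tested at 10 µM in duplicate in a spectrofluorometric assay, with 0.25% final methanol and 0.25% final acetonitrile. Fluorescence at t = 0 was subtracted from fluorescence after incubation. Signal was compared with solvent-vehicle controls, and percent of control activity was reported as percent inhibition.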

CYP2C9 [4] = target: T3, CYP2C9 (Homo sapiens, UniProt P11712); assay: Inhibition of human recombinant CYP2C9 at 10 uM by spectrofluorimetry; type: ADME; in short: as §1
[5] = Displacement of [125I]angiotensin 2 from rat AT1 receptor expressed in african green monkey COS7 cells after 24 hrs; type: cell-based; conditions: cos-7
CYP2C9 [6] = target: T3, CYP2C9; assay: Inhibition of CYP2C9 at 10 uM; type: ADME; in short: as §1
CYP1A2 = target: T4, CYP1A2 (Homo sapiens, UniProt P05177); assay: Inhibition of human recombinant CYP1A2 at 10 uM by spectrofluorimetry; type: ADME; in short: as §1
T4 sequence (P05177 whole entry): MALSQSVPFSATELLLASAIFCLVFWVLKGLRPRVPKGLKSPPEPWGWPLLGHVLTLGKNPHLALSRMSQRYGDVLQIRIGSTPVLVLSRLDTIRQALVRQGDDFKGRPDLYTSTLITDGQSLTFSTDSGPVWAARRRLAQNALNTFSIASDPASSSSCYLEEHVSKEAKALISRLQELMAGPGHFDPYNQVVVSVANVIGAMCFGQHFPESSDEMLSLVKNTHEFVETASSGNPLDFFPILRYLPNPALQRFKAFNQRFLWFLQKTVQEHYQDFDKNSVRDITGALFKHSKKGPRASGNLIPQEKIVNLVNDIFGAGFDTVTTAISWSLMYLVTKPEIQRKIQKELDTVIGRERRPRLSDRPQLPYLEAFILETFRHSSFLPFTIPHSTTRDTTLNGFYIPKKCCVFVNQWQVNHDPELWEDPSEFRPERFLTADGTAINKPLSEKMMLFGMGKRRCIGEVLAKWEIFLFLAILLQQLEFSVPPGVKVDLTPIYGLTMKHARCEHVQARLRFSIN

CYP2C19 = CYP2C19 (Homo sapiens, UniProt P33261); assay: Inhibition of human recombinant CYP2C19 at 10 uM by spectrofluorimetry; type: ADME; in short: as §1
CYP3A4 [7] = target: T2, CYP3A4; assay: Inhibition of CYP3A4 at 10 uM; type: ADME; in short: as §1
CYP2B6 = target: T5, CYP2B6 (Homo sapiens, UniProt P20813); assay: Inhibition of human recombinant CYP2B6 at 10 uM by spectrofluorimetry; type: ADME; in short: as §1
T5 sequence (P20813 whole entry): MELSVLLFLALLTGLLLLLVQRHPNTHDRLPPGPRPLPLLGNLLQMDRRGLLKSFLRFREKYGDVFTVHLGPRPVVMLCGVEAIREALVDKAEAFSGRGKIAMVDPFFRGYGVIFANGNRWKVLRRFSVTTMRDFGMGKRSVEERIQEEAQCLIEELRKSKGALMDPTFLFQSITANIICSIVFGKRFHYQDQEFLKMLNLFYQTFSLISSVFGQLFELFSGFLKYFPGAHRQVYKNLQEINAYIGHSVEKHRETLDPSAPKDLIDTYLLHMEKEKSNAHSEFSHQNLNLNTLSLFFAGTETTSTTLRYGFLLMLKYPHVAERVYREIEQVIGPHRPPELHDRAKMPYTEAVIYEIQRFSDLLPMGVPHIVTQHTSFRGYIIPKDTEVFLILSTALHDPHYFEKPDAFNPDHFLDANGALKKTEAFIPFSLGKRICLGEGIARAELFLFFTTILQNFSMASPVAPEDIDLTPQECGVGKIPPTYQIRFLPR

CYP3A5 = CYP3A5 (Homo sapiens, UniProt P20815); assay: Inhibition of human recombinant CYP3A5 at 10 uM by spectrofluorimetry; type: ADME; in short: as §1
CYP2E1 = CYP2E1 (Homo sapiens, UniProt P05181); assay: Inhibition of human recombinant CYP2E1 at 10 uM by spectrofluorimetry; type: ADME; in short: as §1
NG108-15 [8] = assay: Cytotoxicity against rat/mouse hybrid NG108-15 cells up to 1 uM; type: cell-based
In short: (§2)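 NG108-15 cells were cultured for three days with test compound at 1 pM to 1 µM. Cell death was then judged by phase-contrast microscopy.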

NG108-15 [9] = assay: Agonist activity at AT2 receptor in rat/mouse hybrid NG108-15 cells assessed as induction of neurite growth at 0.1 nM after 3 days by phase contrast microscopy; type: functional, cell-based
In short: (§3)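 NG108-15 cells (passage 7–30) were grown in DMEM with 10% FBS, HAT and gentamycin at 37 °C in 7% CO2. Cells were stimulated once daily for three days, starting 24 h after plating. When used, PD123,319 (1 µM) was added 30 min before agonist. After 3 days, cells were scored from phase-contrast micrographs: positive meant at least one neurite longer than the cell body, expressed as % of total cells. At least 140 cells were counted in three independent experiments.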

NG108-15 [10] = assay: Agonist activity at AT2 receptor in rat/mouse hybrid NG108-15 cells assessed as induction of neurite growth at 100 nM after 3 days by phase contrast microscopy; type: functional, cell-based; conditions: 0.1 nM, in the assay text read “at 0.1 nM” for “at 100 nM”; in short: as §3
NG108-15 [11] = assay: Agonist activity at AT2 receptor in rat/mouse hybrid NG108-15 cells assessed as induction of neurite growth at 0.1 nM after 3 days by phase contrast microscopy in presence of 1 uM AT2 receptor antagonist PD-123319; type: functional, cell-based; in short: as §3
NG108-15 [12] = assay: Cytotoxicity against rat/mouse hybrid NG108-15 cells at 1 uM; type: cell-based; conditions: ng108-15, 1 µM; in short: as §2

T2 sequence (P08684 whole entry): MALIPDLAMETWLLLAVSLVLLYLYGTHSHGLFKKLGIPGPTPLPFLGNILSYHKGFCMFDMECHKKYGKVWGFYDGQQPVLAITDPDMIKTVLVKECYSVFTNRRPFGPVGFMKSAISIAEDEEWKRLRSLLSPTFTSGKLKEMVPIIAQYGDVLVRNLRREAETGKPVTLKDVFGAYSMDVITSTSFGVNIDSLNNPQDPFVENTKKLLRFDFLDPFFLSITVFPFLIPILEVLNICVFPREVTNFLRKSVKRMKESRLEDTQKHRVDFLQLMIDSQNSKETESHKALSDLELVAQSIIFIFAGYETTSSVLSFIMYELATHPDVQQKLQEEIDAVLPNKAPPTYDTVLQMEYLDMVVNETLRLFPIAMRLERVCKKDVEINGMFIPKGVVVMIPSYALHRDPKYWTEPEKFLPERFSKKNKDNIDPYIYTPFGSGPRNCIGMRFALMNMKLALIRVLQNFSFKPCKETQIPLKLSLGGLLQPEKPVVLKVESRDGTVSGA
T3 sequence (P11712 whole entry): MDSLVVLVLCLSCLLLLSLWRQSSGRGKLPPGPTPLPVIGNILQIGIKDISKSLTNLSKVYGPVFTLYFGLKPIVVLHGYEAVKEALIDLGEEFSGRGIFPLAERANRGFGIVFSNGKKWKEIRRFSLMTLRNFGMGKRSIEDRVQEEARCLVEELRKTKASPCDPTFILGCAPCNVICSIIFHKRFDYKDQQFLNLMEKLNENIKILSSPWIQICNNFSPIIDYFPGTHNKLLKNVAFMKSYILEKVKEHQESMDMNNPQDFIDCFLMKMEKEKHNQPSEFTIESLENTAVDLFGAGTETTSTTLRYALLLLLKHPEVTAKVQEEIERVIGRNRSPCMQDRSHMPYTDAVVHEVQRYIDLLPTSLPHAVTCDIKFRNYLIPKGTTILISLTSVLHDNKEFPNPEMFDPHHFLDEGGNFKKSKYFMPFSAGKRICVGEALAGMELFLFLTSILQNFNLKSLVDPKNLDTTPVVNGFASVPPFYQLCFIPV
Sequence of CYP2C19 (P33261 whole entry): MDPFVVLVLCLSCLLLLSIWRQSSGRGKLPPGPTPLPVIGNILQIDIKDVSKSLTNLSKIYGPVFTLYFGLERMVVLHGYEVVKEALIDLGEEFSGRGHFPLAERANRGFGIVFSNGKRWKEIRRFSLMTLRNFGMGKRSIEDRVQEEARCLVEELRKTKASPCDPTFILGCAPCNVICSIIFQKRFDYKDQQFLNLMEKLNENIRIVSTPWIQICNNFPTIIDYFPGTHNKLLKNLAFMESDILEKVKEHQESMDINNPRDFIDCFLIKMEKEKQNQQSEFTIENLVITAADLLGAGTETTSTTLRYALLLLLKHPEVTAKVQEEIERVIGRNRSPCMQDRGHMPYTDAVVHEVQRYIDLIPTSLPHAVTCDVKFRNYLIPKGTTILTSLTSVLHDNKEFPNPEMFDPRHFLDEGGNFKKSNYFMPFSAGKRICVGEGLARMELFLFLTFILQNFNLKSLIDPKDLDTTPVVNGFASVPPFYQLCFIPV
Sequence of CYP3A5 (P20815 whole entry): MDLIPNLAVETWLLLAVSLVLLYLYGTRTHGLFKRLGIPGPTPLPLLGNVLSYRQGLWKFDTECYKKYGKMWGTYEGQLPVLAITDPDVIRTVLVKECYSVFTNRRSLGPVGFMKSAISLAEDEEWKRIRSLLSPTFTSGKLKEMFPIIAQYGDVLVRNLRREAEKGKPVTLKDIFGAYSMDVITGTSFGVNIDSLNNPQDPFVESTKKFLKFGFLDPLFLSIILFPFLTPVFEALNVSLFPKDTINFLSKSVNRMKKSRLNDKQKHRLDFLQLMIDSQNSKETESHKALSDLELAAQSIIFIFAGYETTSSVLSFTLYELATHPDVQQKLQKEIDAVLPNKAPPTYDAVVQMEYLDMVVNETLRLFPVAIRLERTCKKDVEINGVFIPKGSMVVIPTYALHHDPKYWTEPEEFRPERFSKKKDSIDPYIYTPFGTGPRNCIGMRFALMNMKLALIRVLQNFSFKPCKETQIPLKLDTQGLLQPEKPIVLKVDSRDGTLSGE
Sequence of CYP2E1 (P05181 whole entry): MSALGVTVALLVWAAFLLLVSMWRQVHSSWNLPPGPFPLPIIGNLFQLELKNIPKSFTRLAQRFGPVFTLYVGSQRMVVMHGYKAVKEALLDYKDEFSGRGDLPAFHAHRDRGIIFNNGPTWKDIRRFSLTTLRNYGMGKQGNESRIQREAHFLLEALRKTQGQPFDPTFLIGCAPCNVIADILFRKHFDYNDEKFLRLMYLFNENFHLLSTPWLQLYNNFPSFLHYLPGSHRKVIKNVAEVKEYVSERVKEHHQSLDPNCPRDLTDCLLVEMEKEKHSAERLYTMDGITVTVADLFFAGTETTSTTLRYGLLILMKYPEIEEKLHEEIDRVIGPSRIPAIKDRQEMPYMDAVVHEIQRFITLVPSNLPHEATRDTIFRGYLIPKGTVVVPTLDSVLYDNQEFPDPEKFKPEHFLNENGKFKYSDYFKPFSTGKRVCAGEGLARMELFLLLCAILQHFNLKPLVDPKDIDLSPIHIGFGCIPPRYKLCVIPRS

Row | Compound | Ki [1] [nM] | Ki [2] [µM] | inhibition at 10 µM (CYP3A4 [3]) [%] | inhibition at 10 µM (CYP2C9 [4]) [%] | further results
1 | CCCCOC(=O)NS(=O)(=O)c1sc(CC(C)C)cc1-c1ccc(CN2CCOCC2)cc1 | 280 | > 10 | – | – | –
2 | CCCCOC(=O)NS(=O)(=O)c1sc(CC(C)C)cc1-c1ccc(Cn2cnc(C(F)(F)F)c2)cc1 | 7.3 | > 10 | 71 | 31 | –
3 | CCCCOC(=O)NS(=O)(=O)c1sc(CC(C)C)cc1-c1ccc(Cn2c(CC)nc3c(C)cc(C)nc32)cc1 | – | – | – | – | IC50 [5]: 1.1 nM
4 | CCCCOC(=O)NS(=O)(=O)c1sc(CC(C)C)cc1-c1ccc(Cc2ncco2)cc1 | 3.9 | > 10 | 57 | 83 | –
5 | CCCCOC(=O)NS(=O)(=O)c1sc(CC(C)C)cc1-c1ccc(Cn2cnnn2)cc1 | 49 | > 10 | – | – | –
6 | CCCCOC(=O)NS(=O)(=O)c1sc(CC(C)C)cc1-c1ccc(Cn2ccnc2)cc1 [BULOXIBUTID] | – | > 10 | 82 | 94 | inhibition at 10 µM (CYP2C9 [6]): 94%; inhibition at 10 µM (CYP1A2): 63%; inhibition at 10 µM (CYP2C19): 67%; inhibition at 10 µM (CYP3A4 [7]): 82%; inhibition at 10 µM (CYP2B6): 40%
7 | CCCCOC(=O)NS(=O)(=O)c1sc(CC(C)C)cc1-c1ccc(CN2C(=O)N(C)C(C)(C)C2=O)cc1 | 3.6 | > 10 | 20 | 38 | –
8 | CCCCOC(=O)NS(=O)(=O)c1sc(CC(C)C)cc1-c1ccc(Cc2nnc(C(F)(F)F)o2)cc1 | 328 | > 10 | – | – | –
9 | CCCCOC(=O)NS(=O)(=O)c1sc(CC(C)C)cc1-c1ccc(Cn2cccn2)cc1 | 2.3 | > 10 | 16 | 23 | inhibition at 10 µM (CYP2C19): 12%; inhibition at 10 µM (CYP2B6): 29%; inhibition at 10 µM (CYP3A5): 20%
10 | CCCCOC(=O)NS(=O)(=O)c1sc(CC(C)C)cc1-c1ccc(C(=O)c2cccs2)cc1 | 18.8 | > 10 | – | – | –
11 | CCCCOC(=O)NS(=O)(=O)c1sc(CC(C)C)cc1-c1ccc(CN2CCSC2)cc1 | 280 | > 10 | – | – | –
12 | CCCCOC(=O)NS(=O)(=O)c1sc(CC(C)C)cc1-c1ccc(CN2CCCC2=O)cc1 | 3.5 | > 10 | 28 | 24 | inhibition at 10 µM (CYP2E1): 5%; inhibition at 10 µM (CYP2C19): 25%; Activity (NG108-15 [8]): Non-toxic; Activity (NG108-15 [9]): Active; Activity (NG108-15 [10]): Active; Activity (NG108-15 [11]): inactive; inhibition at 10 µM (CYP2B6): 33%; Activity (NG108-15 [12]): Toxic; inhibition at 10 µM (CYP3A5): 25%
13 | CCCCOC(=O)NS(=O)(=O)c1sc(CC(C)C)cc1-c1ccc(C(=O)c2nccn2C)cc1 | 2.9 | > 10 | 14 | 38 | inhibition at 10 µM (CYP2C19): 6%; inhibition at 10 µM (CYP3A5): 17%
14 | CCCCOC(=O)NS(=O)(=O)c1sc(CC(C)C)cc1-c1ccc(C(=O)c2ccnn2C)cc1 | 3.4 | > 10 | – | – | –

Source: ChEMBL document CHEMBL1165972, “Selective angiotensin II AT(2) receptor agonists with reduced CYP 450 inhibition” (Bioorg Med Chem, 2010)
